# Assay outcomes from PubChem.
# This excerpt belongs to a sample that is enriched for hits.
# TLR4-MyD88 BLA: inhibitors of human TLR4-MyD88 binding; inhibition, % at 8.4 µM; O00206+Q99836; HeLa CL3-4 TLR4/MyD88 BLA complementation, FRET ratio; 200,000 compounds, 0.18% hits; in the data active means inhibition above about 25%;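 further: 0% = vehicle and 100% = reference inhibitor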
# CHOP inhibitor: CHOP inhibition in unfolded protein response | CHO-K1 CHOP-promoter luciferase, tunicamycin-induced, 15-18 h | inhibition, % at 10 µM | 220,000 compounds, 3.8% hits | AID 2732;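 active means compounds that reduced the stress-induced luciferase reporter signal by more than about 70% of percent inhibition, limit read from the data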;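 further: 0% = tunicamycin plus vehicle and 100% = wells without tunicamycin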
# TLR9-MyD88 block: TLR9-MyD88 interaction inhibition. Q9NR96+Q99836. CHO BLA complementation TLR9-MyD88, CCF4 FRET ratio. inhibition, % at 4.98 µM. 340,000 compounds, 0.21% hits. AID 504734;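 active means inhibition above the mean over all tested compounds plus 3 SD, cut at about 21% in these data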;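 further: 0% = DMSO only wells and 100% = clavulanate BLA inhibitor control wells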
# CHOP UPR activ: apoptotic UPR (CHOP) activation; CHO-CHOP luciferase reporter, luminescence; percent of tunicamycin response over DMSO baseline; activation, % at 10 µM; 330,000 compounds, 0.34% hits; AID 449763;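 active means at 10 µM dose, activation of 40% or more, normalized to positive control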;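 further: 100% = tunicamycin at 10 µg/mL and 0% = DMSO alone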
#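 Test system: CHO CHOP reporter cells. Input: 500 CHO-CHOP cells per well. Medium: F12 with 10% FBS. Technique: luciferase luminescence. Measure: percent activation relative to tunicamycin control. Dosing: 10 µM compound, 0.5% DMSO. Timing: 16-18 h cell attachment, then 6 h compound exposure, 37 °C.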
# NOD2-RIPK2 inh: NOD2-RIPK2 protein interaction inhibition; O43353; CHO BLA complementation NOD2-RIPK2, CCF4 ratio; inhibition, % at 4.98 µM; 360,000 compounds, 0.38% hits; in the data active means inhibition above about 21%;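 further: 0% = vehicle only and 100% = reference blocker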
# XBP1 UPR activ: adaptive UPR (XBP1) activation. activation, % at 20 µM. 330,000 compounds, 0.33% hits. CHO-XBP1 luciferase reporter, IRE1-XBP1 UPR activation, luminescence; percent of tunicamycin response, DMSO as zero;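 active means versus positive control, 20 µM dose yields 30% or more activation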;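 further: 100% = tunicamycin at 10 µg/mL and 0% = DMSO only wells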
#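 Test system: CHO-XBP1 luciferase reporter cells | Buffer or medium: Serum-containing F12 medium, 10% FBS | Schedule: 6 h compound exposure at 37 °C, 5% CO2 | Detection: Steady-Glo luciferase glow luminescence, 10 min after reagent addition | Read-out basis: Activation, % of tunicamycin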
# * marks the source's active call; other numbers are inactive results; nt = no result given.
SMILES,TLR4-MyD88 BLA,CHOP inhibitor,TLR9-MyD88 block,CHOP UPR activ,NOD2-RIPK2 inh,XBP1 UPR activ
O=c1[nH]c2ccc(Br)cc2c(-c2ccccc2)c1N1CCOCC1,-4,77*,15,2,0,-1
C[C@H](NC(=O)COc1ccccc1)C(=O)OCC(=O)c1cc2ccccc2o1,nt,nt,-19,nt,-5,nt
Cc1c(C(=O)Nc2ccc(-c3nnc4n3CCCCC4)cc2)oc2c1ccc1ccccc12,6,95*,0,5,2,-2
COC(=O)c1ccc(/C=C2/SC(=S)N(CCCC(=O)Nc3ccccn3)C2=O)cc1,5,77*,-4,-7,-3,-5
O=C(N/N=C/c1c[nH]c2ccccc12)c1cccc([N+](=O)[O-])c1,1,3,-16,1,2,-2
O=C(OC(C(=O)NCc1ccco1)C(OC(=O)c1ccccc1)C(=O)NCc1ccco1)c1ccccc1 (configuration not stated),-14,94*,-11,0,5,-2
CCOC(=O)/C(N=Nc1ccc(Cl)cc1)=C(/O)c1ccc([N+](=O)[O-])cc1,-2,86*,7,4,-13,1
CC(=O)c1ccc(N2CCN(c3ncc(C(F)(F)F)cc3Cl)CC2)cc1,-1,79*,2,2,9,-1
N#CC1=C(N)OC2=C(CCc3ccccc32)C1c1ccccc1 (configuration not stated),-8,100*,-3,5,-9,26
COc1nnc(-c2ccc(N3CCCCC3)c(NC(=O)C3CCCCC3)c2)c2ccccc12,-2,80*,2,11,4,-2
COC(=O)c1c(C)[nH]c(C(=O)/C=C/c2ccccc2)c1C,-8,76*,1,4,5,-2
CC1(C(=O)NS(=O)(=O)Cc2ccccc2)CCN1C(=O)Cc1ccccc1Cl (configuration not stated),nt,nt,nt,nt,-5,nt
CCOc1ccc(Nc2oc(-c3ccc(Cl)cc3)nc2C#N)cc1,1,75*,6,5,-13,4
Cc1ncc(CO)c(CO)c1OCC(O)CN1CCN(c2ccc(F)cc2)CC1 (configuration not stated),nt,nt,nt,nt,-1,nt
CCOC(=O)c1cc2c(ccc3nc(C)c(C)c32)[nH]c1C,nt,nt,9,-1,17,20
CSc1ncnc2c1ncn2CCCNCc1cccc2ccccc12,nt,nt,9,nt,1,nt
COc1ccc(NC(=O)c2c(NC(=O)CNCc3ccco3)sc3c2CCC3)c(OC)c1,-8,71*,-8,1,-9,-3
[N-]=[N+]=NC(c1ccccc1)C(NC(=O)c1cc(C(F)(F)F)cc(C(F)(F)F)c1)c1ccccc1 (configuration not stated),nt,nt,nt,nt,-11,nt
CO/N=C/c1ccc(N2CCN(C(=O)c3ccc(C)cc3)CC2)c([N+](=O)[O-])c1,2,73*,2,0,-10,1
CCc1ccc2[nH]c3nc(SCC(=O)NCC4CCCO4)nnc3c2c1 (configuration not stated),nt,nt,1,-1,-1,-2
CCCCCCCCC(=O)N/N=C/c1cccc(Br)c1,-5,87*,-7,-2,-6,0
COc1ccc(Nc2oc(COc3ccc(Cl)cc3)nc2C#N)cc1,-14,28,8,2,2,1
COc1ccc(/C=C2/SC(=S)N(CCC(=O)O)C2=O)cc1,-12,84*,-7,-7,3,-3
CCCCOCCCNC(=O)C[C@@H]1C[C@@]2(C(=O)OCC)CCC=C2N(Cc2ccco2)C1=O,nt,nt,nt,nt,-2,nt
Cc1ccc(SCc2cc(=O)[nH]c(N3CCN(Cc4ccccc4)CC3)n2)cc1,9,90*,1,0,-15,-3
SMILES,TLR4-MyD88 BLA,CHOP inhibitor,TLR9-MyD88 block,CHOP UPR activ,NOD2-RIPK2 inh,XBP1 UPR activ
COc1ccccc1N1CCN(c2ccc(-c3ccccc3)nn2)CC1,5,79*,-1,-5,15,-5
C/C(=N\NC(=O)COc1ccc(C(C)(C)C)cc1)c1cc2ccccc2o1,3,74*,2,5,-12,4
Nc1[nH]c(C(=O)c2ccccc2)c(-c2ccc(Cl)cc2)c1C(=O)NCc1ccccc1,nt,nt,nt,nt,-13,nt
CCOP(=O)(OCC)c1nc(/C=C/c2ccccc2)oc1NCc1ccc(OC)cc1,-4,77*,-9,-1,-12,-1
O=C(O)c1cc(S(=O)(=O)N2CCN(C(=O)c3ccco3)CC2)c(Cl)cc1Cl,nt,nt,-3,0,3,3
CCOP(=O)(OCC)c1nc(-c2cccc3ccccc23)oc1NCc1ccccc1,1,77*,-3,-1,-5,1
CCOC(=O)c1ccc(NC(=O)Cc2coc3cc4c(cc23)CCC4)cc1,1,77*,-6,-1,-5,-1
O=S1(=O)C[C@@H](N2CC[C@@H](O)C2)[C@H](COCc2ccccc2)N1,nt,nt,nt,nt,5,nt
Cc1cnn(-c2nc(-c3cccs3)cc(C(F)(F)F)n2)c1,-1,-3,-3,0,10,2
CC[N+]1=C(C)C(C)(C)c2cc(C)ccc21,3,74*,-13,0,9,2
COc1ccccc1NC(=O)N(C)C[C@H]1OCc2cnnn2CCCC(=O)N([C@H](C)CO)C[C@H]1C,nt,nt,2,nt,-4,nt
Cc1ccc(C)c(N2CCN(C(=O)c3ccccc3Br)CC2)c1,-3,87*,4,-1,9,-2
COc1cccc(-c2c(-c3cc(OC)cc(OC)c3)n(C)c3ccc(-c4cnc(OC)nc4)cc23)c1,nt,nt,-12,1,-2,-1
Cc1cccc(NC(=S)N/N=C/c2c[nH]c3ccccc23)c1,-6,91*,4,2,-9,-1
CC(C)C(=O)NC(Nc1cc(C(F)(F)F)ccc1Cl)C(Cl)(Cl)Cl (configuration not stated),-6,72*,-10,1,7,1
Cn1c(N)c(C(=O)COC(=O)CCOc2ccc(C(C)(C)C)cc2)c(=O)n(C)c1=O,-7,71*,-19,-1,-1,-1
C=CCn1c(=NC(=O)c2ccco2)sc2cc(C(=O)OC)ccc21,-1,80*,8,3,0,3
CC1=C(C)/C(=N/OC(=O)c2cccc([N+](=O)[O-])c2)C=CC1=O,10,92*,-7,16,4,-4
O=S(Cc1ccc(Br)cc1)Cc1nnc(SCc2c(F)cccc2Cl)n1-c1ccccc1 (configuration not stated),0,74*,0,4,1,-2
COc1ccccc1-c1nnc(SCC(=O)NCc2c(C)c(Cl)cc(C(C)C)c2O)o1,6,75*,-5,0,-8,-7
CC(=O)C1=NN(c2ccccc2)C(c2ccc3c(c2)OCO3)N1c1ccc(N2CCOCC2)cc1 (configuration not stated),-6,45,0,1,7,-1
O=C(Nc1ccc(Br)cc1)c1cccn1-c1ncc(C(F)(F)F)cc1Cl,4,95*,11,0,5,-3
CCS(=O)(=O)N1Cc2ccccc2CC1C(=O)OCC(=O)Nc1ccc(C)cc1 (configuration not stated),-13,20,1,-1,-7,2
COc1cccc(Cn2c(Oc3ccccc3)nc3c2c(=O)n(C)c(=O)n3C)c1,4,48,4,-1,0,-1
